The list is not random: actives were taken first. Their share in the collection is about 1.4%.
FXIa inh: inhibitors of human coagulation factor XIa | P03951 | hit rate 0.14% among 220,000 | purified FXIa, Boc-Glu-Ala-Arg-AMC fluorogenic substrate | inhibition, % at 5 µM;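 active = inhibition of at least 40%; inactive = inhibition below 40%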;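 also: fluorescence of freed AMC excited at 355 nm; 0% = enzyme without compound and 100% = no enzyme blank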
FXIIa inh: blocks human coagulation factor XIIa protease activity. hit rate 0.3% among 220,000. AID 800. purified FXIIa, Boc-QGR-AMC fluorogenic substrate, 2 h. inhibition, % at 5 µM; in the data active = inhibition above about 40%;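 also: 0% = enzyme with no compound and 100% = blank without enzyme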
Target sequence (P00748 20-372 limits assumed): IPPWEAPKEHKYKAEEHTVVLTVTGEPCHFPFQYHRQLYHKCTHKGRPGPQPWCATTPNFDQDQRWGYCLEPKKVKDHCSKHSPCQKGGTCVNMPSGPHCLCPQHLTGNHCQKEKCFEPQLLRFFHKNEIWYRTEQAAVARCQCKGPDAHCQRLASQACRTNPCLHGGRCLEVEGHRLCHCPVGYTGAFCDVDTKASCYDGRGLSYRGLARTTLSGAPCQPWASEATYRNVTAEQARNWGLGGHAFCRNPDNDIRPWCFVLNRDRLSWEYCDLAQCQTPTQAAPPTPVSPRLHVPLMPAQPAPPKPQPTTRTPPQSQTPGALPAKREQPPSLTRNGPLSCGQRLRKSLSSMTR
Target sequence (P00748 373-615 limits assumed): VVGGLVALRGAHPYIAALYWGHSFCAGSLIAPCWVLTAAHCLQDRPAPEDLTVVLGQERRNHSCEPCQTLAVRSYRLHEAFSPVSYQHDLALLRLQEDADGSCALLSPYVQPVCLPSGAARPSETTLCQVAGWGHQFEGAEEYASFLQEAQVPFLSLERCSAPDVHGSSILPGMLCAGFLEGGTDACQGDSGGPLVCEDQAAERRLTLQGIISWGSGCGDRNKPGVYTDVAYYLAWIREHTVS
KLK5 inh: blocks human kallikrein 5 protease activity; Q9Y337; recombinant hK5, fluorogenic AMC substrate cleavage; inhibition, % at 5 µM; hit rate 0.59% among 210,000; AID 873;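 active = inhibition of 40% or more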;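 also: 0% = enzyme controls without compound and 100% = no-enzyme blanks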
Thrombin inh: inhibitors of human thrombin; AID 1046; alpha-thrombin, Boc-VPR-AMC fluorogenic substrate cleavage; inhibition, % at 5 µM; hit rate 0.26% among 220,000;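 active = inhibition at or above 40%; inactive = inhibition below 40%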;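 also: 0% = enzyme with no compound and 100% = wells without enzyme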
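Material: human alpha-thrombin protein; Also added: Boc-VPR-AMC substrate, 15 µM final; Timing: enzyme reaction carried out at room temperature; Signal: fluorescence, ex 355 nm, em 460 nm; Measure: % inhibition of thrombin; Controls: enzyme without compound as high, wells lacking enzyme as low.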
m-calpain inh: inhibitors of pig calpain II. hit rate 0.37% among 220,000. AID 1236. inhibition, % at 16 µM. purified calpain II, fluorogenic peptide substrate, 30 min;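 active = inhibition above about 50%, limit read from the data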
An asterisk follows results filed as active.

Results for N#Cc1c(NC(=O)c2ccccc2)sc2c1CCC2 ?
FXIa inh: -3; FXIIa inh: 3; KLK5 inh: -21; Thrombin inh: -3; m-calpain inh: -45

What do the screens show for `Nc1nc(Cl)cc(Sc2ccc(F)cc2)n1`?
FXIa inh: -10; FXIIa inh: 0; KLK5 inh: -11; Thrombin inh: -19; m-calpain inh: -25

What do the screens show for `Cn1c(SCC(=O)NNC(=S)Nc2ccccc2)nnc1-c1ccncc1`?
FXIa inh: -1; FXIIa inh: 8; KLK5 inh: -4; Thrombin inh: 50*; m-calpain inh: -8

What do the screens show for `COc1cccc(Cn2c(NCc3ccco3)nc3c2c(=O)n(C)c(=O)n3C)c1`?
FXIa inh: 12; FXIIa inh: 44*; KLK5 inh: 3; Thrombin inh: 0; m-calpain inh: 23

Results for Cc1c(Cl)cnc(NC(=O)COC(=O)CCC(=O)c2cccs2)c1Cl ?
FXIa inh: 14; FXIIa inh: 6; KLK5 inh: -7; Thrombin inh: 55*; m-calpain inh: -21

What do the screens show for `CCOc1ccc(C(=O)NCC(=O)OC(C)C(=O)NCc2ccco2)cc1OCC` (configuration not stated)?
FXIa inh: 3; FXIIa inh: 7; KLK5 inh: 55*; Thrombin inh: 64*; m-calpain inh: -99

How did CC1CCCCC1NC(=O)COC(=O)c1ccc(N(C)C)cc1 (configuration not stated) do in these assays?
FXIa inh: 25; FXIIa inh: 25; KLK5 inh: -1; Thrombin inh: 5; m-calpain inh: 11

How did COc1cccc(C=NCCNC(=O)c2nonc2N)c1O do in these assays?
FXIa inh: 0; FXIIa inh: 12; KLK5 inh: -2; Thrombin inh: 0; m-calpain inh: 101*

What do the screens show for `COc1cc2c(cc1NC(=O)COC(=O)[C@@H](NS(=O)(=O)c1cccc(Cl)c1)C(C)C)oc1ccccc12`?
FXIa inh: 4; FXIIa inh: 1; KLK5 inh: -5; Thrombin inh: -5; m-calpain inh: -33

How did CCOC(=O)C1=C(O)CSC1=Nc1cccc2ccccc12 do in these assays?
FXIa inh: 8; FXIIa inh: 21; KLK5 inh: -14; Thrombin inh: -3; m-calpain inh: 6

Results for COc1ccc(-c2coc3cc(O)ccc3c2=O)cc1OC ?
FXIa inh: 2; FXIIa inh: 26; KLK5 inh: 43*; Thrombin inh: 7; m-calpain inh: -235

Results for CCc1ncc(C(=O)c2ccc(OC)cc2)n1C ?
FXIa inh: -5; FXIIa inh: 1; KLK5 inh: -6; Thrombin inh: -4; m-calpain inh: 0

How did COC(=O)Nc1ccc(S(=O)(=O)N2CCC(C(=O)N3CCCCC3C)CC2)cc1 (configuration not stated) do in these assays?
FXIa inh: -2; FXIIa inh: 7; KLK5 inh: 1; Thrombin inh: -2; m-calpain inh: -20

How did N#CC1=C(N)NC(SCc2ccc(Cl)cc2)=C(C#N)C12CCCCC2 do in these assays?
FXIa inh: -7; FXIIa inh: 1; KLK5 inh: 25; Thrombin inh: -4; m-calpain inh: 64*

How did CCCc1cc(-c2n[nH]c(=S)n2CC(C)C)cs1 do in these assays?
FXIa inh: -4; FXIIa inh: 4; KLK5 inh: -22; Thrombin inh: -8; m-calpain inh: 50*

Results for CCc1nc2sccc2c(=O)[nH]1 ?
FXIa inh: 32; FXIIa inh: 23; KLK5 inh: 56*; Thrombin inh: 44*; m-calpain inh: 11

Results for N#C/C(=N\Nc1ccc(Cl)cc1)C(N)=S ?
FXIa inh: -1; FXIIa inh: 4; KLK5 inh: -4; Thrombin inh: -9; m-calpain inh: -14

What do the screens show for `O=C(CCCN1C(=O)CCC1=O)Nc1ccccc1F`?
FXIa inh: 3; FXIIa inh: 13; KLK5 inh: 3; Thrombin inh: 5; m-calpain inh: -24

What do the screens show for `O=C(Cn1nnc(-c2ccccc2)n1)OCc1csc(-c2ccccc2)n1`?
FXIa inh: 12; FXIIa inh: 49*; KLK5 inh: 22; Thrombin inh: 21; m-calpain inh: 18
